Measured values reported in ChEMBL document CHEMBL1122247, “2-(6-carboxyhexyl)cyclopentanone hexylhydrazone. A potent and time-dependent inhibitor of platelet aggregation” (1983).

What was measured:
[1] = Tested for effect of plasma containing platelets (PRP) against arachidonic acid (500 uM) at 100 uM concentration; type: functional, Homo sapiens
Outline: (§1)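 Human platelet-rich plasma was pretreated 1 min with 25–100 μM agent, then challenged with arachidonic acid (500 μM) or U46619 (1 μM). Aggregation was followed turbidimetrically (Born) at 37 °C. Percent inhibition versus vehicle controls was read 3 min after agonist. Results are mean ± SEM from at least three separate blood donors.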

[2] = Tested for effect of plasma containing platelets (PRP) against U-46,619 (1 uM) at 50 uM concentration; type: functional, Homo sapiens; outline: as §1
[3] = Tested for effect of plasma containing platelets (PRP) against arachidonic acid (500 uM) at 50 uM concentration; type: functional, Homo sapiens; outline: as §1
[4] = Tested for effect of plasma containing platelets (PRP) against U-46,619 (1 uM) at 100 uM concentration; type: functional, Homo sapiens; outline: as §1
[5] = Tested for effect of plasma containing platelets (PRP) against arachidonic acid (500 uM) at 25 uM concentration; type: functional, Homo sapiens; outline: as §1
[6] = Time to complete inhibition of arachidonic acid (500 uM)-induced aggregation in platelet-rich plasma (PRP); settings: Homo sapiens
[7] = Tested for effect of plasma containing platelets (PRP) against arachidonic acid at 0.1 uM concentration; type: functional; settings: Homo sapiens
[8] = Tested for effect of plasma containing platelets (PRP) against ADP at 100 uM concentration; type: functional; settings: Homo sapiens
Outline: (§2)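 In human PRP, 100 μM hydrazone was tested against aggregation induced by U46619 (1–3 μM) or ADP (5 μM). Aggregation was measured by the Born turbidimetric method at 37 °C over 3 min. Reagents were added as 10-μL aliquots per mL of PRP. Percent inhibition is averaged over nine donors.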

[9] = Tested for effect of plasma containing platelets (PRP) against PGH-2 at 0.6 uM concentration; type: functional; settings: Homo sapiens
[10] = Tested for effect of plasma containing platelets (PRP) against platelet free plasma at 1 uM concentration; type: functional; settings: Homo sapiens
Outline: (§3)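 Hydrazone in ethanol was added to platelet-free plasma (100 μM final) and stirred. At 10-min intervals up to 1 h, aliquots were transferred to PRP (1 μM final). Aggregation to 500 μM arachidonic acid was then measured turbidimetrically at 37 °C. Controls had hydrazone added directly to PRP; seven donors.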

[11] = Tested for effect of plasma containing platelets (PRP) against U-46,619 at 100 uM concentration; type: functional; settings: Homo sapiens; outline: as §2
[12] = Tested for effect of plasma containing platelets (PRP) against arachidonic acid at 1 uM concentration; type: functional; settings: Homo sapiens
[13] = Tested for effect of […] against PGH-2 at 100 uM concentration; type: functional; settings: Homo sapiens, Plasma
[14] = Tested for effect of plasma containing platelets (PRP) against platelet free plasma at 500 uM concentration; type: functional; settings: Homo sapiens; outline: as §3
[15] = Tested for effect of plasma containing platelets (PRP) against U-46,619 (1 uM) at 25 uM concentration; type: functional, Homo sapiens; outline: as §1

Structure (SMILES) | Inhibition [1] | Inhibition [2] | Inhibition [3] | Inhibition [4] | Inhibition [5] | time to complete inhibition at 500 µM [6] | inhibition at 0.1 µM [7] | inhibition at 100 µM [8] | inhibition at 0.6 µM [9] | inhibition at 1 µM [10] | inhibition at 100 µM [11] | inhibition at 1 µM [12] | inhibition at 100 µM [13] | inhibition at 500 µM [14] | Inhibition [15]
CCCCCC(=O)N/N=C1\CCCC1CCCCCCC(=O)O (stereo not drawn) | 98% | 6% | 17% | 30% | 8% |  |  |  |  |  |  |  |  |  | 
CCCCCCN/N=C1\CCCC1CCCCCCC(=O)O (stereo not drawn) |  |  |  |  |  | 27 min | 44% | 6% | 6% | 29% | 4% | 99% | 89% | 100% | 
CCCCCCCN[C@H]1CCC[C@@H]1CCCCCCC(=O)O (relative stereo) |  | 98% | 100% |  | 100% |  |  |  |  |  |  |  |  |  | 76%
